Measurements as given in ChEMBL document CHEMBL1139633, “Antimalarial activity and synthesis of new trisubstituted pyrimidines” (2005).
Values after ≈ are worked out from the molar mass of the structure shown.

Tested on: Plasmodium falciparum
Test: Minimum inhibitory concentration against schizont maturation in Plasmodium falciparum NF-54
Type: functional
Outline: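 Rieckmann micro-assay with P. falciparum NF-54 cultured in RPMI-1640 (25 mM HEPES, 1% D-glucose, 0.23% NaHCO3, 10% heat-inactivated human serum), sorbitol-synchronized to ring stage. Start at ~1% parasitaemia, 3% haematocrit; compounds 0.25–50 µg/mL in duplicate, 37 °C candle jar, 36–40 h. Giemsa smears scored by microscopy; MIC = lowest concentration blocking complete maturation to schizonts.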

Compound | MIC
COc1ccc(OC)c(-c2cc(-c3ccncc3)nc(N3CCN(Cc4ccccc4)CC3)n2)c1 | 1 µg/mL (≈ 2.14 µM)
CSc1ccc(-c2cc(-c3ccncc3)nc(N3CCN(Cc4ccccc4)CC3)n2)cc1 | 2 µg/mL (≈ 4.41 µM)
Cc1ccc(-c2cc(-c3ccncc3)nc(N3CCN(C)CC3)n2)cc1C | 0.5 µg/mL (≈ 1.39 µM)
CSc1ccc(-c2cc(-c3ccncc3)nc(N3CCN(c4ccccc4)CC3)n2)cc1 | 10 µg/mL (≈ 22.7 µM)
Cc1ccc(-c2cc(-c3ccncc3)nc(N3CCN(c4ccccc4)CC3)n2)cc1 | 1 µg/mL (≈ 2.45 µM)
c1ccc(CN2CCN(c3nc(-c4ccccc4)cc(-c4ccncc4)n3)CC2)cc1 | 2 µg/mL (≈ 4.91 µM)
COc1cc(OC)c(-c2cc(-c3ccncc3)nc(N3CCN(C)CC3)n2)cc1OC | 2 µg/mL (≈ 4.74 µM)
Cc1ccc(-c2cc(-c3ccncc3)nc(N3CCN(Cc4ccccc4)CC3)n2)cc1 | 2 µg/mL (≈ 4.74 µM)
O=[N+]([O-])c1cccc(-c2cc(-c3ccncc3)nc(N3CCN(Cc4ccccc4)CC3)n2)c1 | 2 µg/mL (≈ 4.42 µM)
Cc1ccc(-c2cc(-c3ccncc3)nc(N3CCN(Cc4ccccc4)CC3)n2)cc1C | 1 µg/mL (≈ 2.3 µM)
CCc1nc(N)nc(N)c1-c1ccc(Cl)cc1 [PYRIMETHAMINE] | 10 µg/mL (≈ 40.2 µM)
COc1cc(OC)c(-c2cc(-c3ccncc3)nc(N3CCN(c4ccccc4)CC3)n2)cc1OC | 10 µg/mL (≈ 20.7 µM)
COc1cc(OC)c(-c2cc(-c3ccncc3)nc(N3CCN(Cc4ccccc4)CC3)n2)cc1OC | 2 µg/mL (≈ 4.02 µM)
COc1ccc(OC)c(-c2cc(-c3ccncc3)nc(N3CCN(C)CC3)n2)c1 | 0.5 µg/mL (≈ 1.28 µM)
Cc1ccc(-c2cc(-c3ccncc3)nc(N3CCN(C)CC3)n2)cc1 | 1 µg/mL (≈ 2.89 µM)
O=[N+]([O-])c1cccc(-c2cc(-c3ccncc3)nc(N3CCN(c4ccccc4)CC3)n2)c1 | 10 µg/mL (≈ 22.8 µM)

Compound | MIC
c1ccc(-c2cc(-c3ccncc3)nc(N3CCN(c4ccccc4)CC3)n2)cc1 | 10 µg/mL (≈ 25.4 µM)
CN1CCN(c2nc(-c3ccccc3)cc(-c3ccncc3)n2)CC1 | 1 µg/mL (≈ 3.02 µM)
CN1CCN(c2nc(-c3ccncc3)cc(-c3ccc(Cl)cc3)n2)CC1 | 2 µg/mL (≈ 5.47 µM)
Clc1ccc(-c2cc(-c3ccncc3)nc(N3CCN(Cc4ccccc4)CC3)n2)cc1 | 10 µg/mL (≈ 22.6 µM)
COc1cc(-c2cc(-c3ccncc3)nc(N3CCN(c4ccccc4)CC3)n2)cc(OC)c1OC | 50 µg/mL (≈ 103 µM)
Cc1ccc(-c2cc(-c3ccncc3)nc(N3CCN(c4ccccc4)CC3)n2)cc1C | 2 µg/mL (≈ 4.74 µM)
COc1ccc(-c2cc(-c3ccncc3)nc(N3CCN(c4ccccc4)CC3)n2)cc1 | 2 µg/mL (≈ 4.72 µM)
COc1ccc(-c2cc(-c3ccncc3)nc(N3CCN(C)CC3)n2)cc1 | 1 µg/mL (≈ 2.77 µM)
COc1ccc(OC)c(-c2cc(-c3ccncc3)nc(N3CCN(c4ccccc4)CC3)n2)c1 | 2 µg/mL (≈ 4.41 µM)
Clc1ccc(-c2cc(-c3ccncc3)nc(N3CCN(c4ccccc4)CC3)n2)cc1 | 10 µg/mL (≈ 23.4 µM)
CN1CCN(c2nc(-c3ccncc3)cc(-c3cccc([N+](=O)[O-])c3)n2)CC1 | 1 µg/mL (≈ 2.66 µM)
COc1cc(-c2cc(-c3ccncc3)nc(N3CCN(Cc4ccccc4)CC3)n2)cc(OC)c1OC | 10 µg/mL (≈ 20.1 µM)
COc1ccc(-c2cc(-c3ccncc3)nc(N3CCN(Cc4ccccc4)CC3)n2)cc1 | 1 µg/mL (≈ 2.29 µM)
CSc1ccc(-c2cc(-c3ccncc3)nc(N3CCN(C)CC3)n2)cc1 | 1 µg/mL (≈ 2.65 µM)
COc1cc(-c2cc(-c3ccncc3)nc(N3CCN(C)CC3)n2)cc(OC)c1OC | 10 µg/mL (≈ 23.7 µM)
